Reference: the array DNA melting data of Ke et al. (doi:10.1101/2024.01.08.574731)

What was measured:
[1] = folding enthalpy; higher = less favourable; fluorescence melt of hairpins on a sequencing array, two-state fit; conditions: sodium 0.088 M
Summary of the method: (§1)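 With Cy3 and quencher oligos annealed, library hairpins on a sequenced MiSeq flow cell were imaged for Cy3 fluorescence in 50 mM Na-HEPES pH 8.0, 25 mM NaCl, in 2.5 °C steps up to 60 °C. Melting temperature and folding enthalpy were derived from bootstrapped two-state fits of signals normalised to pre-quench Cy3 and to control constructs. Four replicates were combined by inverse variance, with fitted temperatures raised by 9.35 °C to match UV melts.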

[2] = melting temperature; fluorescence melt of hairpins on a sequencing array, two-state fit, raised by 9.35 °C to match UV melts; conditions: sodium 0.088 M
Summary of the method: as §1

Row | Sequence | folding enthalpy [1] [kcal/mol] | Tm [2] [°C]
1 | GATCCGTAGGCGGATC ((((((....)))))) | -41.3 | 59.2
2 | GTTCTGGGAAACCAAAAC (((.(((....))).))) | -12.4 | 26.5
3 | GCTATCGAAAGATTGAGC ((((((....)))..))) | -20.5 | 32.9
4 | GTGGCAGGAAACTGTCAC (((.(((....))).))) | -41 | 54.3
5 | GTGACCGAAAGGTTCAC ((((((....))).))) | -29.5 | 53
6 | GTGGAAACGAAAGTTCAC (((..(((....)))))) | -19.5 | 33.7
7 | GCGGCAGGAAACTACCGC ((((.((....)).)))) | -41.2 | 53.1
8 | GCTCGGCGAAAGCAGGGC ((.(.((....)).).)) | -14 | 67.7
9 | GCTTGGCGAAAGCCCCGC ((..(((....)))..)) | -12 | 35.8
10 | GTTCTCGAAAGAGGAAC ((((((....))).))) | -20.8 | 38.3
11 | GTTGCTGAAAAGCAAC ((((((....)))))) | -32.8 | 66
12 | GATCTTCATGAAGATC ((((((....)))))) | -43.4 | 51.1
13 | GGAAGCCGAAAGGCTCC (((.(((....)))))) | -15.7 | 56
14 | GTACCAGGAAACTGATAC (((.(((....))).))) | -26.6 | 31.4
15 | GCGGTGGCCCGC ((((....)))) | -16.3 | 61
16 | GTGGTCGAAAGACTCCAC ((((((....)))..))) | -13.7 | 38.9
17 | GGTTTTTCGAAAGAAACC (((..(((....)))))) | -18.8 | 34
18 | GCACCCTCGAAAGAGTGC (((..(((....)))))) | -23.1 | 41.6
19 | GATCAACGTTTTGATC ((((((....)))))) | -30.4 | 42.8
20 | CGATCGGAAACGAGATCG ((((((....)))..))) | -28.4 | 42.5
21 | GATCGTAACACGATC ((((((...)))))) | -37.4 | 57.5
22 | GTTTGCGAAAGCATAAC ((((((....))).))) | -17.3 | 43
23 | GTCCTAGAAATAGGAC ((((((....)))))) | -36.6 | 50.6

Row | Sequence | folding enthalpy [1] [kcal/mol] | Tm [2] [°C]
24 | GGCGTGACGAAAGTCGCC (((..(((....)))))) | -21.1 | 57.5
25 | GGAGCTCGAAAGAGGTCC (((.(((....))).))) | -37.8 | 65.9
26 | GGTCGCGGAAACGCGATC (.(((((....))))).) | -17.6 | 63.7
27 | GTCTTCGGAAACGAGGAC (((.(((....))).))) | -39.1 | 49.7
28 | GTTCTAGGAAACTAGGAC ((.((((....)))).)) | -28.5 | 39.7
29 | GGCAGCGAAAGCTTTGCC ((((((....)))..))) | -18.1 | 51.6
30 | GGCGCCGAAAGGCCAGCC ((((((....)))..))) | -21.1 | 61
31 | GATCACGAGCGTGATC ((((((....)))))) | -39.5 | 59.1
32 | GCCCACGAAAGTGCTGGC ((((((....)))..))) | -18.9 | 47.4
33 | GAGGCCCGAAAGGGCTC (((.(((....)))))) | -9.95 | 57.9
34 | GCGGACGAAAGTCACCGC ((((((....)))..))) | -29.5 | 51.5
35 | GCATTGGGAAACCAGTGC (((.(((....))).))) | -34.4 | 50.7
36 | GCCGATGGAAACATCGAC (.(((((....))))).) | -16.3 | 48
37 | GTTGTACGAAAGTAAAC (((.(((....)))))) | -21.9 | 39.7
38 | GGGAGCGAAAGCTAGCCC ((((((....)))..))) | -14.2 | 42.7
39 | GCCTACGAAAGTATAGGC ((((((....)))..))) | -25.5 | 49.3
40 | CGCCCGGAAACGGGTGCG ((((((....)))..))) | -10.7 | 57.5
41 | GATCATCCGGATGATC ((((((....)))))) | -52.5 | 54.8
42 | GAGTAAGGAAACTTACCC (.(((((....))))).) | -14.6 | 28.4
43 | GCTGAACCGAAAGGTAGC (((..(((....)))))) | -21.9 | 42.1
44 | GGACCTGGAAACAGATCC (((.(((....))).))) | -28.7 | 40.2
45 | GGGTTCGGAAACGGATCC ((.(.((....)).).)) | -27.2 | 40.2
46 | GATCCCCTCAGGGATC ((((((....)))))) | -41.7 | 66

Row | Sequence | folding enthalpy [1] [kcal/mol] | Tm [2] [°C]
47 | CGCTTGCGGAAACGCGCG (((..(((....)))))) | -10.8 | 51.3
48 | GGCGGGGGAAACCCCGTC (.(((((....))))).) | -22.7 | 65.1
49 | GAAAGGGGAAACCCTTTC (((((((....))))))) | -47 | 54.8
50 | GAGCATGGAAACGTGCTC (((((.(....).))))) | -47.3 | 52.9
51 | GCCTATCCGAAAGGAGGC (((..(((....)))))) | -20.7 | 47.3
52 | GACCATCCGAAAGGAGTC (((..(((....)))))) | -14.4 | 26.4
53 | GTAGACGAAAGTCCGTAC ((((((....)))..))) | -8.44 | 21
54 | GGTTCGCGAAAGCGTACC (((.(((....))).))) | -26 | 56
55 | GTTTCCGGAAACGGAAGC (.(((((....))))).) | -16.7 | 49.3
56 | GATTAGGAAACTAATC ((((((....)))))) | -30.5 | 43.9
57 | GATCCTCCGTAGGATC ((((((....)))))) | -20.4 | 48.5
58 | GGGCTGGGAAACTAGCCC (((((.(....).))))) | -45.3 | 58.1
59 | CGCATCGGAAACGAGGCG (((.(((....))).))) | -44.1 | 61.4
60 | GTTTCGGGAAACCGAGAC ((.((((....)))).)) | -21.4 | 47.3
61 | GTGCGCGAAAGCGTCAC ((((((....))).))) | -21 | 58.6
62 | GCCGAGCGAAAGCAGGGC (((..((....))..))) | -26.3 | 57.2
63 | GCGGGCGAAAGCCCACGC ((((((....)))..))) | -14 | 65.5
64 | GTCTCCGAAAGGATTGAC ((((((....)))..))) | -20 | 35.5
65 | GGGTACGAAAGTAACCC ((((((....))).))) | -26.9 | 54.3
66 | GGCCCCGAAAGGGCTGCC ((((((....)))..))) | -15.1 | 68.2
67 | GCGTCCCCGAAAGGGCGC (((..(((....)))))) | -24.3 | 65.2
68 | CGCACGGAAACGTCAGCG ((((((....)))..))) | -26.4 | 42.7
69 | GTTGCCTCGAAAGAGAAC (((..(((....)))))) | -12.1 | 25.4

Row | Sequence | folding enthalpy [1] [kcal/mol] | Tm [2] [°C]
70 | GCTGAGCGAAAGCCCGGC ((.(.((....)).).)) | -20.1 | 52.2
71 | CGGTCGGAAACGATACCG ((((((....)))..))) | -26.9 | 41.2
72 | GGTAAACGAAAGTTACC (((.(((....)))))) | -25.6 | 46
73 | GATCGGGTTGCCGATC ((((((....)))))) | -31.1 | 57.7
74 | GATTGTGGAAACACAACC (.(((((....))))).) | -16.9 | 35.9
75 | GGCTACGAAAGTATGGCC ((((((....)))..))) | -25.7 | 47.3
76 | GGAGACGAAAGTCCATCC ((((((....)))..))) | -10.1 | 30.3
77 | GTTACCGAAAGGTCTAAC ((((((....)))..))) | -9.14 | 29.2
78 | GATCGTGGTTACGATC ((((((....)))))) | -40.3 | 58.3
79 | GGTGTCGGAAACGACGCC ((.((((....)))).)) | -28.6 | 64.5
80 | GATCAGCGTTCTGATC ((((((....)))))) | -37.3 | 49.8
81 | GCCCCGCGAAAGCCTGGC (((..((....))..))) | -17 | 39.5
82 | GCCATCCCGAAAGGGGGC (((..(((....)))))) | -18.1 | 51.8
83 | GCTAGGGAAACCTAGC ((((((....)))))) | -36.9 | 58.4
84 | GAAGTTGGAAACAACTTC (((((((....))))))) | -41.2 | 57.3
85 | GCGAGCACTCGC ((((....)))) | -26.4 | 56.8
86 | GCTAACGAAAGTTCAGC ((((((....))).))) | -21.8 | 39
87 | GAAACACGAAAGTGGTTC (((.(((....))).))) | -44.3 | 55
88 | GCCGACGAAAGTCAGGC ((((((....))).))) | -39.5 | 64.1
89 | GCGTTGAAACGC ((((....)))) | -20.8 | 53.5
90 | GGCGGAGGAAACCCCGCC (((((.(....).))))) | -33.4 | 64.5
91 | GCGCAACGAAAGTTACGC (((.(((....))).))) | -44.9 | 57.5
92 | GCTGCCGAAAGGCGAAGC ((((((....)))..))) | -15.5 | 49
